Tests used:
L6 = assay: Cytotoxicity against rat L6 cells after 72 hrs by Alamar Blue assay; type: cell-based; conditions: L6, 72 h
Method in brief: (§1)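 Uses T. b. rhodesiense STIB900, T. cruzi Tulahuen C2C4 LacZ intracellular amastigotes, or L6 rat myoblasts depending on line.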

[1] = Selectivity index, ratio of IC50 for rat L6 cells to IC50 for Plasmodium falciparum K1; type: toxicity, cell-based; conditions: for selectivity ratio: L6 cells, read-out: Ratio IC50
Method in brief: (§2)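 Selectivity index is IC50 against L6 rat myoblast cells divided by IC50 against the named parasite.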

Plasmodium falciparum = assay: Antiprotozoal activity against chloroquine-resistant Plasmodium falciparum K1 after 48 hrs by [3H]-hypoxanthine incorporation assay; type: functional, organism-based; conditions: Plasmodium falciparum, K1
[2] = system: Trypanosoma brucei rhodesiense; assay: Antiprotozoal activity against Trypanosoma brucei rhodesiense STIB900 infected in NMRI mouse assessed as host mean survival days at 5 mg/kg, ip qd for 4 days; type: functional; conditions: route intraperitoneal
Method in brief: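 Acute-stage HAT mouse model infected with STIB900. Cure means survival to 60 days after infection with no parasitemia relapse. Mean survival days are counted from infection and use every mouse: relapsed mice, plus cured mice entered as >60 days.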

[3] = system: Trypanosoma brucei rhodesiense; assay: Antiprotozoal activity against Trypanosoma brucei rhodesiense STIB900 after 72 hrs by Alamar Blue assay; type: functional, organism-based; conditions: Trypanosoma brucei, STIB900, 72 h; method in brief: as §1
[4] = Selectivity index, ratio of IC50 for rat L6 cells to IC50 for Trypanosoma cruzi Tulahuen C2C4; type: toxicity, cell-based; conditions: read-out: Ratio IC50; method in brief: as §2
[5] = Selectivity index, ratio of IC50 for rat L6 cells to IC50 for Trypanosoma brucei rhodesiense STIB900; type: toxicity, cell-based; conditions: for selectivity ratio: L6 cells, read-out: Ratio IC50; method in brief: as §2
Trypanosoma cruzi = assay: Antiprotozoal activity against intracellular amastigote form of Trypanosoma cruzi Tulahuen C2C4 expressing LacZ infected in rat L6 cells after 48 hrs; type: functional, organism-based; conditions: Tulahuen C2C4, L6, 48 h; method in brief: as §1

Row | SMILES | IC50 (L6) | selectivity ratio [1] | IC50 (Plasmodium falciparum) | MSD [2] | IC50 [3] | selectivity ratio [4] | selectivity ratio [5] | IC50 (Trypanosoma cruzi) | Ratio IC50 ([5]; l6) | Ratio IC50 ([1]; l6)
1 | C[C@@H]1CC[C@H]2[C@@H](C)C(=O)O[C@@H]3O[C@@]4(C)CC[C@@H]1[C@]32OO4 [ARTEMISININ] | 150000 nM | 34900 | 4 nM | – | – | – | – | – | – | –
2 | N=C(N)c1ccc(OCCCCCOc2ccc(C(=N)N)cc2)cc1 [PENTAMIDINE] | – | – | – | >38 days | – | – | – | – | – | –
3 | N=C(N)c1cccc(-c2cc(Cl)cc(-c3cccc(C(=N)N)c3)c2)c1 | 30900 nM | 944 | 33 nM | – | 44 nM | < 1 | 709 | 50200 nM | – | –
4 | N=C(N)c1ccc(-c2cc(Cl)cc(-c3cccc(C(=N)N)c3)c2)cc1 | 12700 nM | 1250 | 10 nM | – | 97 nM | < 1 | 130 | 46600 nM | – | –
5 | Cl.Cl.N=C(N)c1ccc(-c2cc(O)cc(-c3ccc(C(=N)N)cc3)c2)cc1 | > 150000 nM | > 3950 | 38 nM | >41.25 days | 4 nM | < 1 | > 37500 | > 150000 nM | – | –
6 | CC1(C)CN=C(c2cccc(-c3cccc(-c4cccc(C5=NCC(C)(C)CN5)c4)c3)c2)NC1 | 56600 nM | 9500 | 6 nM | – | 809 nM | 1 | 70 | 45400 nM | – | –
7 | O=C(Cn1ccnc1[N+](=O)[O-])NCc1ccccc1 [BENZNIDAZOLE] | > 150000 nM | – | – | – | – | 115 | – | 1300 nM | – | –
8 | c1cc(C2=NCCN2)cc(-c2cccc(-c3cccc(C4=NCCN4)c3)c2)c1 | 31700 nM | 51 | 619 nM | – | 1600 nM | 2 | 20 | 20400 nM | – | –
9 | N=C(N)c1ccnc(-c2cccc(-c3cc(C(=N)N)ccn3)c2)c1 | > 150000 nM | > 1940 | 77 nM | – | 1170 nM | – | > 128 | > 150000 nM | – | –
10 | CC(=O)O.N=C(N)c1ccc(-c2cccc(-c3ccc(C(=N)N)cn3)c2)nc1 | > 150000 nM | – | 45 nM | >60 days | 22 nM | – | – | > 150000 nM | > 6856 | > 3339
11 | CC1(C)CN=C(c2ccc(-c3cccc(-c4ccc(C5=NCC(C)(C)CN5)cc4)c3)cc2)NC1 | 122000 nM | 49300 | 2 nM | – | 140 nM | < 1 | 871 | 151000 nM | – | –
12 | CCN(CC)CCCC(C)Nc1ccnc2cc(Cl)ccc12 (stereo not given) [CHLOROQUINE] | 76500 nM | – | – | – | – | – | – | – | – | –
13 | CC1(C)CN=C(c2ccc(-c3cc(-c4ccc(C5=NCC(C)(C)CN5)cc4)cc([N+](=O)[O-])c3)cc2)NC1 | > 150000 nM | > 46800 | 3 nM | – | 692 nM | – | > 217 | > 150000 nM | – | –
14 | N=C(N)c1cncc(-c2cccc(-c3cncc(C(=N)N)c3)c2)c1 | > 150000 nM | > 2580 | 58 nM | – | 527 nM | – | > 285 | > 150000 nM | – | –
15 | N=C(N)c1ccc(-c2ccc(-c3ccc(C(=N)N)cc3)o2)cc1 [FURAMIDINE] | – | – | 14 nM | >46 days | 3 nM | – | – | 23300 nM | – | –
16 | COc1cc(-c2ccc(C(=N)N)cc2)cc(-c2ccc(C(=N)N)cc2)c1.Cl.Cl | 33000 nM | 693 | 48 nM | >38 days | 5 nM | < 1 | 7270 | 59100 nM | – | –
17 | CC(C)NC(=N)c1cccc(-c2cccc(-c3cccc(C(=N)NC(C)C)c3)c2)c1 | > 150000 nM | > 4190 | 31 nM | – | 617 nM | > 1 | > 243 | 141000 nM | – | –

From ChEMBL document CHEMBL2396601, “Synthesis and antiprotozoal activity of dicationic m-terphenyl and 1,3-dipyridylbenzene derivatives” (J Med Chem, 2013)
